ChEMBL document CHEMBL1134580, “Novel hypotensive agents from Verbesina caracasana. 8. Synthesis and pharmacology of (3,4-dimethoxycinnamoyl)-N(1)-agmatine and synthetic analogues” (2001)

What was measured:
[1] = test system: Rattus norvegicus; assay: Changes in diastolic Blood pressure following iv administration at (4.12 umol/kg) anesthetized rats; assay type: functional
In short: (§1)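 Adult male Wistar rats (280 ± 5 g) anesthetized with 10% (w/v) ethylurethane in saline, 1 mL/100 g ip. Trachea cannulated for spontaneous breathing, body temperature held at 37 °C, 60 min stabilization. Single iv injection into the femoral vein of a saline-dissolved drug, dose expressed as free base; n = 4 per drug. Aortic systolic/diastolic BP recorded via a femoral artery catheter and pressure transducer; peak change taken.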

[2] = test system: Rattus norvegicus; assay: Changes in systolic Blood pressure following iv administration at (4.12 umol/kg) anesthetized rats; assay type: functional; in short: as §1
[3] = test system: Rattus norvegicus; assay: Changes in systolic blood pressure following iv administration at 4.12 umol/kg in anesthetized rats; assay type: functional, Artery; in short: as §1
[4] = test system: Rattus norvegicus; assay: Changes in diastolic blood pressure following iv administration at 4.12 umol/kg in anesthetized rats; assay type: functional, Artery; in short: as §1
[5] = test system: Rattus norvegicus; assay: Changes in systolic blood pressure following iv administration at (4.12 umol/kg) anesthetized rats; assay type: functional; in short: as §1
[6] = test system: Rattus norvegicus; assay: Changes in diastolic blood pressure following iv administration at (4.12 umol/kg) anesthetized rats; assay type: functional; in short: as §1
[7] = test system: Rattus norvegicus; assay: Changes in systolic Blood pressure following iv administration at (25 umol/kg) anesthetized rats; assay type: functional; in short: as §1
[8] = test system: Rattus norvegicus; assay: Changes in diastolic Blood pressure following iv administration at (25 umol/kg) anesthetized rats; assay type: functional; in short: as §1
[9] = test system: Rattus norvegicus; assay: Changes in diastolic blood pressure following iv administration at (12 umol/kg)anesthetized rats; assay type: functional; in short: as §1
[10] = test system: Rattus norvegicus; assay: Changes in systolic blood pressure following iv administration at (12 umol/kg)anesthetized rats; assay type: functional; in short: as §1
[11] = test system: Rattus norvegicus; assay: Changes in systolic Blood pressure following iv administration at (5 umol/kg) anesthetized rats; assay type: functional; in short: as §1
[12] = test system: Rattus norvegicus; assay: Changes in diastolic Blood pressure following iv administration at (5 umol/kg) anesthetized rats; assay type: functional; in short: as §1
[13] = test system: Rattus norvegicus; assay: Changes in systolic Blood pressure following iv administration at (8 umol/kg) anesthetized rats; assay type: functional; in short: as §1
[14] = test system: Rattus norvegicus; assay: Changes in diastolic Blood pressure following iv administration at (8 umol/kg) anesthetized rats; assay type: functional; in short: as §1

## COc1ccc(/C=C/C(=O)NCCN=C(N)N)cc1OC.CS(=O)(=O)O
[1]
  Blood pressure: -33 mmHg
[2]
  Blood pressure: -29 mmHg

## COc1ccc(/C=C/C(=O)NCCCCN=C(N)N)cc1OC.CS(=O)(=O)O
[3]
  Blood pressure: -21 mmHg
[4]
  Blood pressure: -30 mmHg

## COc1ccc(C(=O)NCCCC/N=C(\N)NCC=C(C)C)cc1.CS(=O)(=O)O
[1]
  Blood pressure: -31 mmHg
[2]
  Blood pressure: -28 mmHg

## COc1ccc(/C=C/C(=O)NCCCN=C(N)N)cc1OC.CS(=O)(=O)O
[1]
  Blood pressure: -28 mmHg
[2]
  Blood pressure: -24 mmHg

## COc1ccc(C=CC(=O)NCCCCN=C(N)N)cc1OC
[1]
  Blood pressure: -10 mmHg
[2]
  Blood pressure: -12 mmHg

## COc1ccc(/C=C/C(=O)NCCCCCCN=C(N)N)cc1OC.CS(=O)(=O)O
[5]
  Blood pressure: -14 mmHg
[6]
  Blood pressure: -36 mmHg

## COc1ccc(/C=C/C(=O)NCCCCCN=C(N)N)cc1OC.CS(=O)(=O)O
[1]
  Blood pressure: -27 mmHg
[2]
  Blood pressure: -17 mmHg

## N=C(N)NCCN1CCCCCCC1 [GUANETHIDINE]
[7]
  Blood pressure: -32 mmHg
[8]
  Blood pressure: -23 mmHg

## C[N+](C)(C)CCCCCC[N+](C)(C)C.[Cl-].[Cl-] [HEXAMETHONIUM CHLORIDE]
[9]
  Blood pressure: -30 mmHg
[10]
  Blood pressure: -46 mmHg

## COc1ccc(Cc2nccc3cc(OC)c(OC)cc23)cc1OC [PAPAVERINE]
[11]
  Blood pressure: -21 mmHg
[12]
  Blood pressure: -16 mmHg

## COC(=O)[C@H]1[C@H]2C[C@@H]3c4[nH]c5cc(OC)ccc5c4CCN3C[C@H]2C[C@@H](OC(=O)c2cc(OC)c(OC)c(OC)c2)[C@@H]1OC [RESERPINE]
[13]
  Blood pressure: -34 mmHg
[14]
  Blood pressure: -27 mmHg
